Molecules are shown by their SMILES.

The values below come from ChEMBL document CHEMBL4699564, “Hit-to-lead optimization and discovery of a potent, and orally bioavailable G protein coupled receptor kinase 2 (GRK2) inhibitor” (Bioorg Med Chem Lett, 2020).

The target of data set [1] is Rho-associated protein kinase 1 (Homo sapiens, UniProt Q13464). The data set is described as follows: Inhibition of human ROCK1.
Data set [2] deals with T1, G protein-coupled receptor kinase 5 (Homo sapiens, UniProt P34947). The data set is described as follows: Inhibition of human GRK5.
T1 sequence (P34947 whole entry): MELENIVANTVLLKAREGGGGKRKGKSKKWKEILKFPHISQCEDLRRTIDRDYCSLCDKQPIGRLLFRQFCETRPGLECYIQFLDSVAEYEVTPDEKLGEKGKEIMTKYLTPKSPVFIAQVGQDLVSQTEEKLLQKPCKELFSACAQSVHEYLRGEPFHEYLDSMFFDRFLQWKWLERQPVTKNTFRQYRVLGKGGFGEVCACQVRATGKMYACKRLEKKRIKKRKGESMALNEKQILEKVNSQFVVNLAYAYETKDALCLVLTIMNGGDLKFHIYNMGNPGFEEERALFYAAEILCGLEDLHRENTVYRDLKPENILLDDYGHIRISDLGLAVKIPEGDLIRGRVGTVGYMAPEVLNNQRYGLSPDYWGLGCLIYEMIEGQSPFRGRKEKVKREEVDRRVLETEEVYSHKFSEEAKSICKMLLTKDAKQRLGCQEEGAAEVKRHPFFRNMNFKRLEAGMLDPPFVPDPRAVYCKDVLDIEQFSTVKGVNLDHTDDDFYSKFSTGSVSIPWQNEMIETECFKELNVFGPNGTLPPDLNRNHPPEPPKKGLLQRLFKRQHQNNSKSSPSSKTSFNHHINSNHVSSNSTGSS
In data set [3] the target is Protein kinase C alpha type (Homo sapiens, UniProt P17252). The data set is described as follows: Inhibition of human PKCalpha.
Data set [4] can be described thus: Inhibition of protein kinase A (unknown origin). On the set-up: species or system Homo sapiens.
In data set [5] the target is Protein kinase C beta type (Homo sapiens, UniProt P05771). The data set is described as follows: Inhibition of human PKCbeta1.
Chain of Protein kinase C beta type (P05771 whole entry): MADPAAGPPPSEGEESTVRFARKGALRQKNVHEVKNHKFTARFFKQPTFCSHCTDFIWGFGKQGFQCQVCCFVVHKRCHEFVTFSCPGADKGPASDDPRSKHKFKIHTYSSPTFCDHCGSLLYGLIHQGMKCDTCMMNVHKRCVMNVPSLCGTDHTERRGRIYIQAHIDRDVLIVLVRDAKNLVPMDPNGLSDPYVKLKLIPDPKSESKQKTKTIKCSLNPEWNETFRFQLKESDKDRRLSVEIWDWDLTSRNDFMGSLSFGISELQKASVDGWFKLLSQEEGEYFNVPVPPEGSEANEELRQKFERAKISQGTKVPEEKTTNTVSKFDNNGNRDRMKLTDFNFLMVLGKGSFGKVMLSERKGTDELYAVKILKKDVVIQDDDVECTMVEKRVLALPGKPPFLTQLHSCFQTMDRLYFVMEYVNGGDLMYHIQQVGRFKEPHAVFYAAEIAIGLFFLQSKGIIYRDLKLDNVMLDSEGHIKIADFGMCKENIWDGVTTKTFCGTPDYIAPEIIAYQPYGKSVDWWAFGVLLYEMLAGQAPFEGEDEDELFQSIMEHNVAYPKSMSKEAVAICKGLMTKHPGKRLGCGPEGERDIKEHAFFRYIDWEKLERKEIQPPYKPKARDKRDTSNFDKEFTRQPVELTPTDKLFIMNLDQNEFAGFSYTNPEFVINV
Another data set addresses T2, Aurora kinase A (Homo sapiens, UniProt O14965).
T2 sequence (O14965 whole entry): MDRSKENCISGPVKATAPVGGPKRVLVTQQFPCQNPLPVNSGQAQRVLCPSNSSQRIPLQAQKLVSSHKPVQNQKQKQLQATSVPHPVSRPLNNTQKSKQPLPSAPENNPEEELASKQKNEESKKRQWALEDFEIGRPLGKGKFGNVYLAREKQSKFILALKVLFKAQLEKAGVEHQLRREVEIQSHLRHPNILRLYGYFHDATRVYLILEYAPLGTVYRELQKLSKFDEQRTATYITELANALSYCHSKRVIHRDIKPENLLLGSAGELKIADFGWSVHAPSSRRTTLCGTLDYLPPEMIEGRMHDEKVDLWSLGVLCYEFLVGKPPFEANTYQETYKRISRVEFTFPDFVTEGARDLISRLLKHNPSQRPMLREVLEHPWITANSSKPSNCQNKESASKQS
The data set is described as follows: Inhibition of human Aurora A.

In data set [6] the target is Calcium/calmodulin-dependent protein kinase type II subunit beta (Homo sapiens, UniProt Q13554). The data set is described as follows: Inhibition of human CaMK2beta.
In data set [7] the target is G protein-coupled receptor kinase 6 (Homo sapiens, UniProt P43250). The data set is described as follows: Inhibition of human GRK6.
Chain of G protein-coupled receptor kinase 6 (P43250 whole entry): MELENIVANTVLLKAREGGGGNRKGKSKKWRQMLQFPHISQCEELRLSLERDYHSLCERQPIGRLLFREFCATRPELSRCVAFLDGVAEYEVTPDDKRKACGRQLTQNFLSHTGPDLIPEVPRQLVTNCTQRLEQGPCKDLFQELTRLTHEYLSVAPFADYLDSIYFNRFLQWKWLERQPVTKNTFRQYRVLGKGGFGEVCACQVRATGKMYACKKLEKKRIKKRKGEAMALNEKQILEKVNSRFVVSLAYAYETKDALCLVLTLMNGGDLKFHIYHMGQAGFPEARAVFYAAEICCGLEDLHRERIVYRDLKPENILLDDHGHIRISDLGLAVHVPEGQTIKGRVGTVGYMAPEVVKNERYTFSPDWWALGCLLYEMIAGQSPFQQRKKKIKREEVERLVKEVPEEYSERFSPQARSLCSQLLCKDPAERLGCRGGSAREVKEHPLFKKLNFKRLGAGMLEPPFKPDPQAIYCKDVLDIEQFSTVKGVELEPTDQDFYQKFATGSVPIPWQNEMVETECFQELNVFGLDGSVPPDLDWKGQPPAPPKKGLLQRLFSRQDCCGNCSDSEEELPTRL
The target in data set [8] is Ribosomal protein S6 kinase alpha-1 (Homo sapiens, UniProt Q15418). The data set is described as follows: Inhibition of RSK1 (unknown origin).
Chain of Ribosomal protein S6 kinase alpha-1 (Q15418 whole entry): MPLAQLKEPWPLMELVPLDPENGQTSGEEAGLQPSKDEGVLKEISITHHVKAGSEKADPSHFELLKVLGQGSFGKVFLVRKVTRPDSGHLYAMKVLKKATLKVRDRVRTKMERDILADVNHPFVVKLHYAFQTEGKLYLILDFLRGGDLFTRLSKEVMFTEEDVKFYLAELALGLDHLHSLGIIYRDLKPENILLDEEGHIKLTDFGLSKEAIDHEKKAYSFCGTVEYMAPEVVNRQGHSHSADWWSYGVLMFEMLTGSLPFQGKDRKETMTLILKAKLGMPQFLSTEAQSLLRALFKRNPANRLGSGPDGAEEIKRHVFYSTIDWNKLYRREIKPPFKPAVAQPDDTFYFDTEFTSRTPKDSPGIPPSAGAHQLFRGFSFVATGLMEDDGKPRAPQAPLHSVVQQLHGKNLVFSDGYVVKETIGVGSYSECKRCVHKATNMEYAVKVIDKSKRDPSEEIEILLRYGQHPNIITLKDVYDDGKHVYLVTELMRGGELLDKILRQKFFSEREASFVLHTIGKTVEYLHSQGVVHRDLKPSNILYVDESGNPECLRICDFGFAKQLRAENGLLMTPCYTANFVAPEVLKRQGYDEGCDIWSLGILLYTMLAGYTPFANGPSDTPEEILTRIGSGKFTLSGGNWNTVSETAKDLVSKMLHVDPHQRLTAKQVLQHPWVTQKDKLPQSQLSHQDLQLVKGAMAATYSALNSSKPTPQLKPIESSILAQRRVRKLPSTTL
A further data set has as its target T3, Rhodopsin kinase GRK7 (Homo sapiens, UniProt Q8WTQ7).
T3 sequence (Q8WTQ7 whole entry): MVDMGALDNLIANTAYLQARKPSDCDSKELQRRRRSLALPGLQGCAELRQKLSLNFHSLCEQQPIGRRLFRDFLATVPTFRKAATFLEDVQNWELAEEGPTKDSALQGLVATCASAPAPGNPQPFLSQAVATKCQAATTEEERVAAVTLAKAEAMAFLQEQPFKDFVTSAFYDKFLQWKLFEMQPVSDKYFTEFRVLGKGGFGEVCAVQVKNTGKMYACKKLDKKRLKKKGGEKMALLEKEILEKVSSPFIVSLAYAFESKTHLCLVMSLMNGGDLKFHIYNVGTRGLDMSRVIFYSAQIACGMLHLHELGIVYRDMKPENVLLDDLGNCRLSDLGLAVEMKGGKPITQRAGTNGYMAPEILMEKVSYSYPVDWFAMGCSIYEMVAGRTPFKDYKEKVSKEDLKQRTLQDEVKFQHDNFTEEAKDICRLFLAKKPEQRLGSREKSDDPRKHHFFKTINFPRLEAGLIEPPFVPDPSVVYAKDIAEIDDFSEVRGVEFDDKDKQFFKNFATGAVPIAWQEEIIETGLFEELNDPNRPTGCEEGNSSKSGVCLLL
The data set is described as follows: Inhibition of human GRK7.

Data set [9] has as its target RAC-alpha serine/threonine-protein kinase (Homo sapiens, UniProt P31749). The data set is described as follows: Inhibition of human PKBalpha.
The nature of data set [10]: Apparent permeability across apical to basal side in MDCK-MDR1 cells. The class given is ADME, cell-based, Canis lupus familiaris. Particulars: dog.
For data set [11], the target named is T4, Rhodopsin kinase GRK1 (Homo sapiens, UniProt Q15835).
T4 sequence (Q15835 whole entry): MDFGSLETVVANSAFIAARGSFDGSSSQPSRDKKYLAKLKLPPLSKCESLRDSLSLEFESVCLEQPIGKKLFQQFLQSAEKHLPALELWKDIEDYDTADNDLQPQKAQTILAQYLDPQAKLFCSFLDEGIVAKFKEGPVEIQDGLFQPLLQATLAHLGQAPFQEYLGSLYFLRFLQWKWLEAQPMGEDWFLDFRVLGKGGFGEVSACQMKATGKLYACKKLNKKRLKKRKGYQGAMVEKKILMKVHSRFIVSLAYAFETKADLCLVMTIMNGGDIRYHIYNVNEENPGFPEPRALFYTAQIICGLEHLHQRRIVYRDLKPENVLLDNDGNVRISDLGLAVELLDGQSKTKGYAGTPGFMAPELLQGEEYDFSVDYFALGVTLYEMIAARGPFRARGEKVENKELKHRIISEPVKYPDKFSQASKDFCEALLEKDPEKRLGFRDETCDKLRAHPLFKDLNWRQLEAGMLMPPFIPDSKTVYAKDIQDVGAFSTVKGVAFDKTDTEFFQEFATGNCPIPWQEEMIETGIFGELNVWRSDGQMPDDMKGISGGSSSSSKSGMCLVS
The data set is described as follows: Inhibition of human GRK1.

Data set [12] deals with T4, Rhodopsin kinase GRK1. The data set is described as follows: Binding affinity to GRK1 (unknown origin) by Thermofluor thermal shift assay. Background: Differential scanning fluorimetry follows unfolding on heating by fluorescence.
For data set [13], the target named is T1, G protein-coupled receptor kinase 5. The data set is described as follows: Binding affinity to GRK5 (unknown origin) by Thermofluor thermal shift assay.
A short description of data set [14]: Half life in C57BL mouse at 10 mg/kg, po administered as single dose. To be noted: in vivo. Type of data set: ADME, organism-based. In short, it runs like this:
(§1)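 C57BL mice given a single dose, 2 mg/kg i.v. or 10 mg/kg p.o., both formulated in 20% HPbCD. Plasma concentration–time profiles gave clearance, Vdss, terminal half-lives, Cmax, tmax, oral AUC and bioavailability.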

Data set [15] in a line: Volume of distribution at steady state in C57BL mouse at 2 mg/kg, iv or 10 mg/kg, po administered as single dose. The class given is ADME, organism-based. Particulars: in vivo, read-out: Vdss. In short, it runs like this: as §1
Data set [16] is described as follows: Cmax in C57BL mouse at 2 mg/kg, iv or 10 mg/kg, po administered as single dose. Type of data set: ADME, organism-based. On the set-up: dose 10 mg/kg. Particulars: in vivo. In short, it runs like this: as §1
A short description of data set [17]: Plasma clearance in C57BL mouse at 2 mg/kg, iv or 10 mg/kg, po administered as single dose. The class given is ADME, organism-based. The gist of the method:
as §1

Data set [18] can be described thus: Tmax in C57BL mouse at 2 mg/kg, iv or 10 mg/kg, po administered as single dose. The class given is ADME, organism-based. To be noted: in vivo. In short, it runs like this:
as §1

Data set [19] is described as follows: Half life in C57BL mouse at 2 mg/kg, iv administered as single dose. The class given is ADME, organism-based. To be noted: in vivo. The gist of the method: as §1
Data set [20] is described as follows: Oral bioavailability in C57BL mouse at 10 mg/kg administered as single dose. Particulars: in vivo. The class given is ADME, organism-based. The gist of the method: as §1

Chain of RAC-alpha serine/threonine-protein kinase (P31749 whole entry): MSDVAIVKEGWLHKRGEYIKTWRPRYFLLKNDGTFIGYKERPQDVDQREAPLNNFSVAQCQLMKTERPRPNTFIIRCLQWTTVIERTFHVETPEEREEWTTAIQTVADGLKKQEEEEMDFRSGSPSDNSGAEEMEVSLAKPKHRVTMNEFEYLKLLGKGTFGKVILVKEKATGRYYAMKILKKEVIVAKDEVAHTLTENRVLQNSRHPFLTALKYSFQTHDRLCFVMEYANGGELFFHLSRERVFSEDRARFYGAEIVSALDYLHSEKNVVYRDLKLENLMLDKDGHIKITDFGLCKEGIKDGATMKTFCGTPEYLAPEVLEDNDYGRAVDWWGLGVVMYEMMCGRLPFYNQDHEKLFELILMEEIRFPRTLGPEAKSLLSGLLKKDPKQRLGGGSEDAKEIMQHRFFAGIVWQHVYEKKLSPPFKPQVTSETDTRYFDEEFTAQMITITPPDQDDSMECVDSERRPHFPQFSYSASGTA
Chain of Rho-associated protein kinase 1 (Q13464 whole entry): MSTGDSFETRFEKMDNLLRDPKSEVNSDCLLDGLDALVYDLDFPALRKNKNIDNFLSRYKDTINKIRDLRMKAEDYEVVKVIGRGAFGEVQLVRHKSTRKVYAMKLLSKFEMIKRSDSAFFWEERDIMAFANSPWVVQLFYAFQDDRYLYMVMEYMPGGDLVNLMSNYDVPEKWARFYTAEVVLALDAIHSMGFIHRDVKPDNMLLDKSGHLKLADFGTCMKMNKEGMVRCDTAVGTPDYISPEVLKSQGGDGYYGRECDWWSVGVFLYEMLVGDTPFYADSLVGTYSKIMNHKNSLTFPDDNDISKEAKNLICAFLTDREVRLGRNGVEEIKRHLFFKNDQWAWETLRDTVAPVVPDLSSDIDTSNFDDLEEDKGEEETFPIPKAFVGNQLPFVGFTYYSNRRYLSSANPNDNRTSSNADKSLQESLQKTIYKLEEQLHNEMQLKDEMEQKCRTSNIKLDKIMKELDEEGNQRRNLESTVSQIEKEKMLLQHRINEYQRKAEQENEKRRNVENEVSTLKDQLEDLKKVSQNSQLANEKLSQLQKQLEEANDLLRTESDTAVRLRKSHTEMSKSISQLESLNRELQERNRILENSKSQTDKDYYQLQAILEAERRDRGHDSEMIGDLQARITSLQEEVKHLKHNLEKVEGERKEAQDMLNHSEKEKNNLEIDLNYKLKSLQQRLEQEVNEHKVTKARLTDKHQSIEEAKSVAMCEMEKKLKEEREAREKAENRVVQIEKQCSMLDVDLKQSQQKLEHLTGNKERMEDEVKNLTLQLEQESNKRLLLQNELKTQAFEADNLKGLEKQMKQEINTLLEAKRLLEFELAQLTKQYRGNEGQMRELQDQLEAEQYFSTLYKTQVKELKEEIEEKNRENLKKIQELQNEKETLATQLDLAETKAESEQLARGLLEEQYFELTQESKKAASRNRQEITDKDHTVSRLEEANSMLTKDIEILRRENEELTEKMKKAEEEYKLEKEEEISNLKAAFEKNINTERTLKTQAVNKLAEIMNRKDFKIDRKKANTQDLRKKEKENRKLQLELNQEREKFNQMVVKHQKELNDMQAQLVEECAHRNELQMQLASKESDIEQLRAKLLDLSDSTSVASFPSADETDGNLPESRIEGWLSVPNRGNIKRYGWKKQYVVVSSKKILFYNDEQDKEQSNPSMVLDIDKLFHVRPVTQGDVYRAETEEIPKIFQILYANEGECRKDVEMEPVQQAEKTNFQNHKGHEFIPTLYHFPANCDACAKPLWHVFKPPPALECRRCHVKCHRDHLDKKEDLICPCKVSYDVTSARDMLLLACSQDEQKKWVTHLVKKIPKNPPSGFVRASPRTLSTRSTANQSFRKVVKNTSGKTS

As a reminder, the IC50 is the midpoint of a concentration-inhibition curve. As usually defined, the Papp A→B is the apparent permeability from the apical to the basolateral side of a cell layer. Regarding `COc1cccc(Cn2cnc3ccc(-c4cn[nH]c4)cc3c2=O)c1`, the IC50 in [1] was 0.246 µM; in [2] it was 4.5 µM; in data set [3], more than 10 µM; in [4], 0.855 µM; in data set [5], 9.07 µM; at Aurora kinase A, 0.011 µM. For the same compound, the IC50 was 3.85 µM in data set [6]; 3.27 µM in data set [7]; 0.483 µM in data set [8]; 9.14 µM against Rhodopsin kinase GRK7; 1.45 µM in data set [9]; more than 10 µM at Rhodopsin kinase GRK1 [11]. In data set [10], the Papp A→B was 20.6 ×10⁻⁶ cm/s.
On to `COc1ccc(Cn2cnc3ccc(-c4cn[nH]c4)cc3c2=O)cc1F`, for which, in data set [10], the Papp A→B was 12.3 ×10⁻⁶ cm/s.
The Kd is the equilibrium constant for the complex coming apart. Take `O=c1c2ccc(-c3cn[nH]c3)cc2ncn1Cc1ccccc1`: the figures for the Kd (on Rhodopsin kinase GRK1 [12]; in [13]) were 47.6 µM and more than 83.3 µM, respectively.
For `O=c1c2cc(-c3cn[nH]c3)ccc2ncn1Cc1ccccc1`, in that order: 14.5 µM and 34.3 µM.
With `COc1cc(Cn2cnc3ccc(-c4cn[nH]c4)cc3c2=O)ccc1F`, in data set [10], the apical-to-basolateral permeability (Papp A→B) amounted to 10.1 ×10⁻⁶ cm/s.
On the same count and under the same terms, the same measure for `O=c1c2cc(-c3cn[nH]c3)ccc2ncn1Cc1cccc(Oc2ccc(F)cc2)c1`: 7.73 ×10⁻⁶ cm/s; for `O=C(Nc1ccc(F)cc1)c1cccc(Cn2cnc3ccc(-c4cn[nH]c4)cc3c2=O)c1`: 0.44 ×10⁻⁶ cm/s.
For orientation: half-life means how long it takes for the measured level to halve. Broadly, the Cmax is the peak of the concentration-time curve. The Tmax is the time at which the peak concentration occurs. For orientation: bioavailability means the share of a dose that reaches the circulation, judged against a reference dose that is usually intravenous. Read a high bioavailability as much systemic uptake. Turning to `COc1cccc(Cn2ncc3ccc(-c4cn[nH]c4)cc3c2=O)c1`, the IC50 was 1.27 µM in [1]; more than 10 µM in [2]; more than 10 µM in data set [3]; 4.88 µM in [4]; more than 10 µM in [5]; 0.137 µM on Aurora kinase A. Also, the concentration for half-maximal inhibition (IC50) is more than 10 µM in [6]; more than 10 µM in data set [7]; 3.15 µM in data set [8]; more than 10 µM at Rhodopsin kinase GRK7; more than 10 µM in [9]; more than 10 µM on Rhodopsin kinase GRK1 [11]. Moreover, the half-life is 2.41 h in [14] and 1.01 h in data set [19]. The Vd in [15] was 2.01 L/kg. Further, in data set [16], the Cmax came to 4.96 µM. The compound also came in with a clearance in data set [17] of 29.1 mL/min/kg. In data set [18], the Tmax stood at 0.83 h. Also, in data set [20], the bioavailability came to 65.3%. Further, the Papp A→B in [10] was 53.2 ×10⁻⁶ cm/s.
As for `O=c1c2cc(-c3ccn[nH]3)ccc2ncn1Cc1ccccc1`, the Kd (on Rhodopsin kinase GRK1 [12]; in [13]) was more than 83.3 µM each time.
`O=C(NCc1ccc(F)cc1)c1cccc(Cn2cnc3ccc(-c4cn[nH]c4)cc3c2=O)c1`: the Papp A→B in data set [10] stood at 0.57 ×10⁻⁶ cm/s.
Still for that read-out and setting: as for `CNCCC(c1cccc(OC)c1)n1cnc2ccc(-c3cn[nH]c3)cc2c1=O` (racemic), the figure is less than 0.34 ×10⁻⁶ cm/s; as for `COc1cccc([C@@H](C)n2cnc3ccc(-c4cn[nH]c4)cc3c2=O)c1`, 37.8 ×10⁻⁶ cm/s; as for `O=C(NCc1c(F)cccc1F)c1ccc(Cn2cnc3ccc(-c4cn[nH]c4)cc3c2=O)cc1`, 0.66 ×10⁻⁶ cm/s.
Consider `O=c1c2cc(-c3cncnc3)ccc2ncn1Cc1ccccc1`, for which the dissociation constant Kd (at Rhodopsin kinase GRK1 [12]; in data set [13]) was more than 83.3 µM throughout.
Turning to `O=C(NCc1c(F)cccc1F)c1cccc(Cn2cnc3ccc(-c4cn[nH]c4)cc3c2=O)c1`, the Papp A→B in [10] came out at 0.85 ×10⁻⁶ cm/s.
On to `O=c1c2cc(-c3ccncc3)ccc2ncn1Cc1ccccc1`, for which the Kd (at Rhodopsin kinase GRK1 [12]; in [13]) was more than 83.3 µM throughout.
On to `O=c1c2cc(-c3cn[nH]c3)ccc2ncn1Cc1cccc(OC(F)F)c1`, for which the apparent permeability from apical to basolateral (Papp A→B) in [10] was found to be 24.2 ×10⁻⁶ cm/s.
